The values that follow come from ChEMBL document CHEMBL2417485, “Quinazoline-based multi-tyrosine kinase inhibitors: synthesis, modeling, antitumor and antiangiogenic properties” (Eur J Med Chem, 2013).

One series concerns NIH3T3. Nature of the series: Antiproliferative activity against mouse NIH/3T3 cells after 72 hrs by MTT assay. It counts as cell-based. To be noted: NIH3T3, 72 h. In general terms: Tetrazolium dyes change colour on reduction, which living cells bring about.
In a further series the test system is A-431. The series is described as follows: Antiproliferative activity against human A431 cells after 72 hrs by MTT assay. It counts as functional, cell-based. To be noted: A-431, 72 h.
Series [1] addresses Vascular endothelial growth factor receptor 2 (Homo sapiens) (UniProt P35968). Nature of the series: Inhibition of VEGFR2 (unknown origin) at 1 uM. The method, boiled down:
(§1)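 Recombinant FGFR-1 or VEGFR-2 (final 200 ng/mL) in MOPS pH 7.2 buffer with MgCl2, EGTA, EDTA, DTT and BSA. Compound range was 1–0.01 µM. Reactions used myelin basic protein (0.2 mg/ml), 0.05 mM ATP and 0.25 μCi [γ-32P]ATP, 30 °C for 20 min.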

Series [2] concerns HUVEC. Nature of the series: Antiangiogenic activity in HUVEC assessed as effect on number of cell meshwork at 0.1 uM after 18 hrs. To be noted: Homo sapiens.
The target of series [3] is Epidermal growth factor receptor (Homo sapiens, UniProt P00533). The series is described as follows: Inhibition of EGFR (unknown origin).
Series [4] addresses Tyrosine-protein kinase ABL1 (Homo sapiens, UniProt P00519). The series is described as follows: Inhibition of Abl (unknown origin).
In series [5] the test system is HUVEC. The series is described as follows: Antiproliferative activity against HUVEC after 72 hrs by MTT assay. To be noted: Homo sapiens. Format: cell-based.
Series [6] deals with HUVEC. The series is described as follows: Antiangiogenic activity in HUVEC assessed as disruption of tube-like structures at 0.1 uM after 18 hrs by phase contrast microscopy. To be noted: Homo sapiens.
Series [7] is described as follows: Antiproliferative activity against mouse BNL 1ME A.7R.1 cells after 72 hrs by MTT assay. It counts as functional, cell-based.
In series [8] the target is T1, Platelet-derived growth factor receptor beta (Homo sapiens, UniProt P09619). The series is described as follows: Inhibition of PDGFRbeta (unknown origin) at 1 uM.
T1 sequence (P09619 whole entry): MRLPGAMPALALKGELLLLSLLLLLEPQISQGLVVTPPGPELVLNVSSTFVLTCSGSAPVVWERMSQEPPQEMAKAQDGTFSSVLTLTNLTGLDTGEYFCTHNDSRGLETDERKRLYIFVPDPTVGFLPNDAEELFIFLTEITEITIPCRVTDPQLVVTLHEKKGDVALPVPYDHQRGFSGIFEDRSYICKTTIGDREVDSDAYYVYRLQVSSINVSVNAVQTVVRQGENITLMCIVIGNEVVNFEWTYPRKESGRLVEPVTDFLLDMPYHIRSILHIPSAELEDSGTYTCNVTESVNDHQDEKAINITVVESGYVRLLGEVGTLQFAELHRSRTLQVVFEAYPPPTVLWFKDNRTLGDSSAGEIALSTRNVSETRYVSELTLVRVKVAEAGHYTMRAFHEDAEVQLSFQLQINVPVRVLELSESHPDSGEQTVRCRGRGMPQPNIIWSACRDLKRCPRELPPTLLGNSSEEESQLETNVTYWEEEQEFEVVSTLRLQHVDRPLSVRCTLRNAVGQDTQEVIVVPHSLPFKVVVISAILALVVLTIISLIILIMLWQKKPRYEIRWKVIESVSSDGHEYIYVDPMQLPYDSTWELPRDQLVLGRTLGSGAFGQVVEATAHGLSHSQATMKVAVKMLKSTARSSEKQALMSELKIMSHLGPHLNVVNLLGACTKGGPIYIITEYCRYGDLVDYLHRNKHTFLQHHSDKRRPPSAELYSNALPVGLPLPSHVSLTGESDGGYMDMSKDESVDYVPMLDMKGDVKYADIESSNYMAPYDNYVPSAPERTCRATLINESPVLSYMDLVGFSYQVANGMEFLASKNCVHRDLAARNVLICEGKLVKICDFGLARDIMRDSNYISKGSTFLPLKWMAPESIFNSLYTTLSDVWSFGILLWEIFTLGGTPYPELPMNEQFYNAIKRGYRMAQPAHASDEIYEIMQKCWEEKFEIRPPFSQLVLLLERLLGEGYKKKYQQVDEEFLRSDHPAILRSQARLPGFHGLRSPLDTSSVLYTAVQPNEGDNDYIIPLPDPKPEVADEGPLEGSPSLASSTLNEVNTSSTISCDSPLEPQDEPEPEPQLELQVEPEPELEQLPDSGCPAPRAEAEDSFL
The target of series [9] is Proto-oncogene tyrosine-protein kinase Src (Homo sapiens, UniProt P12931). The series is described as follows: Inhibition of Src (unknown origin).
Sequence of Proto-oncogene tyrosine-protein kinase Src (P12931 2-536 limits assumed): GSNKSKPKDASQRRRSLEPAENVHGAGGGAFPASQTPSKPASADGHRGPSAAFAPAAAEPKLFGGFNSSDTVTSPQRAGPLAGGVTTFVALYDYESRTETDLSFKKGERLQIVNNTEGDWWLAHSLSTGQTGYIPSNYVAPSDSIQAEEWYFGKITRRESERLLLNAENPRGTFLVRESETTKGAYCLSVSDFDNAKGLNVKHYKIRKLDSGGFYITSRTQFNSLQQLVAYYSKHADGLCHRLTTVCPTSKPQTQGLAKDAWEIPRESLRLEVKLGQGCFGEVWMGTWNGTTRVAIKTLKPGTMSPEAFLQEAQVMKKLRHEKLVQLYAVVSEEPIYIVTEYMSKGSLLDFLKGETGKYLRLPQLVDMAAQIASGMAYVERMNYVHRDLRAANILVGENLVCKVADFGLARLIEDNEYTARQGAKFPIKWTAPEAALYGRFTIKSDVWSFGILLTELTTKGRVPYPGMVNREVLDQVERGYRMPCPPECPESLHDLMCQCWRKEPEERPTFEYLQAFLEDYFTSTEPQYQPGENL
The test system of the next series is HeLa. The series is described as follows: Antiproliferative activity against human HeLa cells after 72 hrs by MTT assay. Format: functional, cell-based.
In series [10] the target is Fibroblast growth factor receptor 1 (Homo sapiens, UniProt P11362). The series is described as follows: Inhibition of FGFR1 (unknown origin). The method, boiled down: as §1
Sequence of Fibroblast growth factor receptor 1 (P11362 whole entry): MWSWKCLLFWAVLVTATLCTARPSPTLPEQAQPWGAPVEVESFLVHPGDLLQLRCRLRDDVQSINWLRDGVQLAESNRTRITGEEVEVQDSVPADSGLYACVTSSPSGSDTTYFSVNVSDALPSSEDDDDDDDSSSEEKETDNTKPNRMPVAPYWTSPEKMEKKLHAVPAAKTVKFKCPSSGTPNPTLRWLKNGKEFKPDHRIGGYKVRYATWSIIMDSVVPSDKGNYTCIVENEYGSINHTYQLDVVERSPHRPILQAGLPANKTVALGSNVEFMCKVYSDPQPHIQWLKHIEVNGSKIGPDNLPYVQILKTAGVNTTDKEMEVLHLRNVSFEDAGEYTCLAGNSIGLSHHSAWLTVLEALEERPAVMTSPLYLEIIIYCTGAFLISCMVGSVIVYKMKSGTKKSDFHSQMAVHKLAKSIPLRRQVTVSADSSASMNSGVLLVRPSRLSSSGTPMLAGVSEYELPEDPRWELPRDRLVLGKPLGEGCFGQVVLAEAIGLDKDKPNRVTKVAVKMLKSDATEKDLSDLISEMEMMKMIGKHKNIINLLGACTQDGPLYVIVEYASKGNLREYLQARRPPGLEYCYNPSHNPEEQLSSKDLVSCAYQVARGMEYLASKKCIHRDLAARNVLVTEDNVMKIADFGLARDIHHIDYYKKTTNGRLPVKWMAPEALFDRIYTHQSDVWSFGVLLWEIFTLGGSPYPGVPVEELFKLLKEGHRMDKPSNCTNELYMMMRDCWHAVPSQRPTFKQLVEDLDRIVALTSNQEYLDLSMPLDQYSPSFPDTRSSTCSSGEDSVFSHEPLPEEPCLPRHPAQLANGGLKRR
The test system of a further series is HT-29. Nature of the series: Antiproliferative activity against human HT-29 cells after 72 hrs by MTT assay. It counts as functional, cell-based. To be noted: HT-29, 72 h.
Series [11] concerns HUVEC. The series is described as follows: Antiangiogenic activity in HUVEC assessed as reduction in cell migration at 1 uM after 4 hrs by matrigel assay. Format: functional, cell-based. To be noted: Homo sapiens, in the assay text read “by modified Boyden chamber assay” for “by matrigel assay”. An outline of the steps: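 Modified Boyden chamber. HUVECs (3×10^4 cell/cm²) were placed on 5.0 µm pore inserts in basal medium with 1% FCS, ±1 µM compound; the lower chamber held growth-factor medium. After 4 h, cells were fixed, the upper side was swabbed, and membranes were DAPI-stained. Nuclei were counted in five fields per insert. Five repeats; results are the percent change from growth-factor-only controls.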

The nature of series [12]: Antiproliferative activity against human MCF7/beta cells after 72 hrs by MTT assay. Conditions: MCF7, 72 h. Format: functional, cell-based.
Series [13] can be described thus: Toxicity in mouse BNL 1ME A.7R.1 cells allografted Balb/c mouse model assessed as body weight loss at 50 mg/kg, ip daily measured after 3 days. It counts as organism-based. Details: dose 50 mg/kg, route intraperitoneal. To be noted: in vivo, 72 h.
Series [14] deals with HUVEC. The series is described as follows: Antiproliferative activity against HUVEC assessed as reduction in cell viability at 10 uM after 24 hrs by MTT assay. Format: cell-based. To be noted: human. An outline of the steps: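 Primary HUVECs (passage ≤5) were seeded at 1×10^4 cell/cm² and grown for 24 h. They were exposed to compound at 10 μM for 24 h (20 h, then MTT 0.50 mg/ml for 4 h). Absorbance was read at 570 nm. Results are the percent change from untreated cultures; mean ± SD of ≥3 experiments.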

Series [15] deals with Mus musculus. Nature of the series: Inhibition of FGF2-induced neovascularization in C57/BL6 mouse assessed as reduction in hemoglobin concentration in matrigel plug at 1 uM, sc measured after 7 days. It counts as functional, organism-based. An outline of the steps:
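Three-month-old C57/BL6 mice under isoflurane received 0.5 mL Matrigel GFR subcutaneously into the flank. The gel contained heparin (12 U.I.), ±FGF-2 200 ng/plug and 1 µM compound. After 7 days, plugs were removed and steeped overnight at 4 °C in 0.1% Brij-35/PBS. Hemoglobin was measured with Drabkin's reagent at 540 nm.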

The subject of series [16] is HUVEC. Nature of the series: Induction of apoptosis in HUVEC assessed as mono-/oligo-nucleosome formation at 10 uM after 24 hrs by ELISA. It counts as functional, cell-based. Conditions: Homo sapiens.
In series [17] the test system is HUVEC. The series is described as follows: Antiangiogenic activity in HUVEC assessed as decrease in dimensional parameters at 0.1 uM after 18 hrs. To be noted: Homo sapiens.
The target of series [18] is T1, Platelet-derived growth factor receptor beta. The series is described as follows: Inhibition of PDGFRbeta (unknown origin).
Series [19] has as its system Mus musculus. Nature of the series: Antitumor activity against mouse BNL 1ME A.7R.1 cells allografted in Balb/c mouse assessed as tumor growth inhibition at 50 mg/kg, ip daily measured after 7 days. Format: functional, organism-based. More on the design: dose 50 mg/kg. The method, boiled down:
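Male Balb/c mice, 10 weeks old, received 10⁷ BNL 1ME A.7R.1 cells in PBS subcutaneously in the dorsal region. From day 7, mice were dosed daily ip with 50 mg/kg in 0.9% NaCl with 5% PEG 400 and 0.5% Tween 80, or vehicle. Tumors were measured daily for 7 days by caliper (V = AB²/2). Mean ± SEM, five animals per group.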

pIC50: −log10 of the molar value. Activity calls are given as the source filed them. No cut-off for these calls is given here.

Sequence of Tyrosine-protein kinase ABL1 (P00519 whole entry): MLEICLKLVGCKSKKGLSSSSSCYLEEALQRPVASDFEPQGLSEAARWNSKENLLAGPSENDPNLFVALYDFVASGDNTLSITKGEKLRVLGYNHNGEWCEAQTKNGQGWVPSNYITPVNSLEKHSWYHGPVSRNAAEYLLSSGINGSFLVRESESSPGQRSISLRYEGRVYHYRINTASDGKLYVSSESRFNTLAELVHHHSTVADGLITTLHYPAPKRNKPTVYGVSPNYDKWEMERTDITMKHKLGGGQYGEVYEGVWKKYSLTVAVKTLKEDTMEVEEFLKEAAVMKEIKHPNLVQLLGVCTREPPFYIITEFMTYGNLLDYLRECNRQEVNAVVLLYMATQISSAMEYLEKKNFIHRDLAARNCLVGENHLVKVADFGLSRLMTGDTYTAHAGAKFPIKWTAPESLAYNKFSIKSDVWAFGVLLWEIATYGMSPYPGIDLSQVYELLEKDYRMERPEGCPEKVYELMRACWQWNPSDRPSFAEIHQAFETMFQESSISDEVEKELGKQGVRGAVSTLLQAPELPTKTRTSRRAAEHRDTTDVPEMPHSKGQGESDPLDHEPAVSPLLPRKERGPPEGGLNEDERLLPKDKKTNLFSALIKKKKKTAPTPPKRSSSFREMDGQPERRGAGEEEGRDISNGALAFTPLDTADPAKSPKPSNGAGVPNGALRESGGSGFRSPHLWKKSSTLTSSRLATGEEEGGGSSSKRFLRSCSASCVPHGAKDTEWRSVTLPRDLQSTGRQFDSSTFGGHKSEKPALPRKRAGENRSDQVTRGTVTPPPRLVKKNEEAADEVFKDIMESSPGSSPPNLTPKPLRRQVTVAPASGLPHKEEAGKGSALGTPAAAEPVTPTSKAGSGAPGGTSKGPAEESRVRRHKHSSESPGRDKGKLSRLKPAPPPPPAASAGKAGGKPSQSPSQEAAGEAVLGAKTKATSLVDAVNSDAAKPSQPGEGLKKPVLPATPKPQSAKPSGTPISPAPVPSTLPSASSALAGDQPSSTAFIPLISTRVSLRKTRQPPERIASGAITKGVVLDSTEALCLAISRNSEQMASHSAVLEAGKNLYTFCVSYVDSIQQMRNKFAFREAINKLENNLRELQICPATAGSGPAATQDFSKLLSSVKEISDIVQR
Sequence of Vascular endothelial growth factor receptor 2 (Homo sapiens) (P35968 whole entry): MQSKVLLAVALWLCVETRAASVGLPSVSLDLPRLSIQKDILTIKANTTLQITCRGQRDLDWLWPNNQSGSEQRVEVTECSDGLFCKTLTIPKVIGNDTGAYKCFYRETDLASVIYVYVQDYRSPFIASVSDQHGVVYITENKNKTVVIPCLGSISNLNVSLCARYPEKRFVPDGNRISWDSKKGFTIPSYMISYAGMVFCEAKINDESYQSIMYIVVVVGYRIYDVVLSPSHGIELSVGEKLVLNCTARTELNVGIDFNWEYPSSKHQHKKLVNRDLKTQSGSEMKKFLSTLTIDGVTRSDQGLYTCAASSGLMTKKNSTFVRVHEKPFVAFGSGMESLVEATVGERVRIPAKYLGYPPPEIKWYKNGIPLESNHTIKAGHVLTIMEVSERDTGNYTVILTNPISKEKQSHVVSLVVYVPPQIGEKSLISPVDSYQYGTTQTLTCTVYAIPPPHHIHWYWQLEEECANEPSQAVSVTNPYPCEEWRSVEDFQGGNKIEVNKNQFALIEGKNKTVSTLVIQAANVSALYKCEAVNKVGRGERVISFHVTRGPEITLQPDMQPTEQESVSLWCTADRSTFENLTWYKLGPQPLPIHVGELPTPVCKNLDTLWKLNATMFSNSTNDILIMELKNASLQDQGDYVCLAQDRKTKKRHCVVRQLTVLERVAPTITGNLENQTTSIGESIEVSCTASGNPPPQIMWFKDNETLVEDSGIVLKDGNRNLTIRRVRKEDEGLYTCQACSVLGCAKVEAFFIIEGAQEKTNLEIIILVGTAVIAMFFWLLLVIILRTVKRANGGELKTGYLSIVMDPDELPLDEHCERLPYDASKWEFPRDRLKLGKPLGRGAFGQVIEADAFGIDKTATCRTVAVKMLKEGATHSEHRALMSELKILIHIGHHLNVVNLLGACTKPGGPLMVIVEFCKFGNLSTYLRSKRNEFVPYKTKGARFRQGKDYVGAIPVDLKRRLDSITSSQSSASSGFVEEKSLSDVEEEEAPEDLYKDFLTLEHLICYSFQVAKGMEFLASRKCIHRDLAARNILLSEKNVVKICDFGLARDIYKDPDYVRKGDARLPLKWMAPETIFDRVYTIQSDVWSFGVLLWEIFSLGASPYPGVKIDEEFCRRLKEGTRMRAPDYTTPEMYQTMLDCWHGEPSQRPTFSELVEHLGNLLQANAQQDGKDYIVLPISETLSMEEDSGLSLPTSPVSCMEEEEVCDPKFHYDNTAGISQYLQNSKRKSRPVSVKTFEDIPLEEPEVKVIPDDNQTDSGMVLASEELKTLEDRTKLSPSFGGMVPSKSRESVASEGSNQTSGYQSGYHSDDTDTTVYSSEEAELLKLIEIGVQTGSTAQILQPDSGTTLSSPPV

For `Cc1cccc(Nc2ncnc3c2ccc2ccccc23)c1`, the pIC50 with NIH3T3 and with A-431 was below 5.00 throughout.

In the case of `CS(=O)(=O)Nc1cccc(Nc2ncnc3cc4c(cc23)OCCO4)c1`, the pIC50 with NIH3T3 and in the series with A-431 was below 5.00 throughout.

On to `Cc1cccc(Nc2ncnc3cc4c(cc23)OCCO4)n1`, for which the pIC50 in the series with NIH3T3 and in the series with A-431 was below 5.00 throughout.

Turning to `C=CCOc1cc2ncnc(Nc3cccc(C(F)(F)F)c3)c2cc1OC`, the figures for the pIC50 in the series with NIH3T3 and in the series with A-431 were below 5.00 and 5.23, respectively.

Take `Cl.c1ccc(-c2cccc(Nc3ncnc4cc5c(cc34)OCCCO5)c2)cc1`: the pIC50 was 6.04 in the series with NIH3T3; 7.57 in [3]; 7.25 in series [4]; 6.04 in the series with HUVEC [5]; 5.52 in series [7]; 6.19 in series [9]. Also, the pIC50 in the series with HeLa is 5.26; in series [10] it was 7.20; with HT-29 it was 6.15; in [12] it was 6.15; with A-431, 6.18. Moreover, the inhibition in [1] amounted to 30%; in series [8], 40%. The result with HUVEC [2] and in the series on HUVEC [16] was Active. In addition, the outcome with HUVEC [6] was inactive. Further, the inhibition result in the series with HUVEC [11] and in the series on Mus musculus [15] was “Active” in each case. In addition, the Activity result (in series [13]; with HUVEC [14]) was “Toxic” each time.

For `C=CCOc1cc2ncnc(Nc3cccc(C)c3)c2cc1OC`, the pIC50 in the series with NIH3T3 is 5.18; in the series on A-431, 5.07.

In the case of `Brc1cccc(Nc2ncnc3c2ccc2ccccc23)c1`, the pIC50 in the series with NIH3T3 and with A-431 was below 5.00 each time.

With `CS(=O)(=O)Nc1cccc(Nc2ncnc3cc4c(cc23)OCO4)c1`, the negative-log IC50 (pIC50) in the series with NIH3T3 and with A-431 was below 5.00 each time.

As for `Cc1ccnc(Nc2ncnc3cc4c(cc23)OCO4)c1`, the pIC50 with NIH3T3 and with A-431 was below 5.00 in each case.

As for `Cc1cccc(Nc2ncnc3cc4c(cc23)n(C)c(=O)n4C)c1`, the pIC50 in the series with NIH3T3 and with A-431 was below 5.00 throughout.

Take `COc1cc2ncnc(Nc3cccc(Br)c3)c2cc1OC`: the pIC50 in the series with NIH3T3 was below 5.00; in the series with HUVEC [5], 5.39; in series [7], 5.02; in the series on HeLa, below 5.00; in the series on HT-29, below 5.00; in series [12], 5.09. Besides, the result with HUVEC [2] was Active. For the same compound, the result in the series on HUVEC [6] was inactive. The inhibition result in the series with HUVEC [11] was “Active”. Moreover, the inhibition result in the series with Mus musculus [15] is “inactive”.

For the compound `Cc1ccnc(Nc2ncnc3cc4c(cc23)OCCO4)c1`, the pIC50 is 5.18 in the series with NIH3T3 and 5.29 with A-431.

Consider `FC(F)(F)c1cccc(Nc2ncnc3c2ccc2ccccc23)c1`, for which the pIC50 in the series with NIH3T3 and in the series with A-431 was below 5.00 each time.

Take `Cl.c1ccc(-c2cccc(Nc3ncnc4cc5c(cc34)OCCO5)c2)cc1`: the pIC50 is 6.22 in the series on NIH3T3; 7.62 in series [4]; 7.10 in the series with HUVEC [5]; 5.57 in series [7]; 7.00 in series [18]; 6.19 in series [9]. Also, the pIC50 in the series on HeLa was 6.21; in series [10], 6.75; with HT-29, 6.17; in [12], 6.13. Further, in [1], the inhibition came to 50%. The result with HUVEC [2], with HUVEC [6], in the series on HUVEC [17] and in the series with HUVEC [16] was Active. Moreover, the inhibition entry in the series on HUVEC [11] and in the series on Mus musculus [15] was “Active” each time. In addition, the Activity result with HUVEC [14] was “Toxic”. Besides, in the series on Mus musculus [19], the TGI entry was “inactive”.

Regarding `C=CCOc1cc2ncnc(Nc3cccc(Br)c3)c2cc1OC`, the pIC50 in the series with NIH3T3 is below 5.00; in the series on A-431 it was 5.35.

In the case of `Cn1c(=O)n(C)c2cc3c(Nc4cccc(Br)c4)ncnc3cc21`, the pIC50 with NIH3T3 and in the series on A-431 was below 5.00 throughout.

Turning to `Cc1cccc(Nc2ncnc3cc4c(cc23)OCO4)n1`, the pIC50 in the series with NIH3T3 and in the series with A-431 was below 5.00 throughout.

Consider `Cn1c(=O)n(C)c2cc3c(Nc4cccc(C(F)(F)F)c4)ncnc3cc21`, for which the pIC50 with NIH3T3 and in the series on A-431 was below 5.00 each time.

As for `Cl.c1ccc(-c2cccc(Nc3ncnc4cc5c(cc34)OCO5)c2)cc1`, the pIC50 with NIH3T3 was 6.22; in series [4], 7.29; in the series with HUVEC [5], 6.12; in series [7], 5.55; in series [18], 6.61; in series [9], 7.49. Besides, the pIC50 in series [10] is 7.20; in the series on HT-29, 6.02. Also, in the series on HUVEC [2], the result was Active. The outcome in the series with HUVEC [6] and with HUVEC [16] was inactive. The inhibition result in the series on HUVEC [11] and in the series on Mus musculus [15] was “Active” in each case. For the same compound, the Activity entry in the series on HUVEC [14] was “Non-toxic”. Also, the TGI entry in the series on Mus musculus [19] was “Active”.

Broadly, the pIC50 is the IC50 on a negative log10 scale, so that one unit is a factor of ten. Usually inhibition stands for the share of the control response that was lost under treatment.
